Assay results reported in publication PMC5164959 (Biochemical pharmacology, 2016).
Several values for one entry are separate records, joined by “and”; a condition that tells them apart may be missing. Equal entries are not always repeated.

Experiments:
[1] = tested on: PKC; experiment: PKC activation: phosphorylation of PKC substrates by western blot in HeLa cells; assay type: cell-based, human
Outline: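 HeLa cells were grown in DMEM with 5% FBS and treated 30 min with 4 or 40 μM test compound or 100 nM PMA, with or without 1 h pretreatment with 500 nM bisindolylmaleimide II. In separate runs, a 5-HT2AR agonist (10 μM, 6 h) was given with or without 40 μM antagonist. Lysates (50 μg) were immunoblotted for phospho-(Ser) PKC substrates; four independent experiments were quantified.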

[2] = tested on: PKC; experiment: PKC activation: phosphorylation of PKC substrates by western blot in U87 cells; assay type: cell-based, human; details: treatment for 30 min
Outline: (§1)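 Glioblastoma cells were treated 30 min with 4 or 40 μM test compound or 100 nM PMA, with or without 1 h pretreatment with 500 nM bisindolylmaleimide II. Cleared Triton lysates (50 μg) were run on 8.75% SDS-PAGE and probed with phospho-(Ser) PKC substrate antibody, detected by alkaline phosphatase chemiluminescence. Three independent experiments were quantified.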

[3] = tested on: PKC; experiment: PKC activation: phosphorylation of PKC substrates by western blot in U251 cells; assay type: cell-based, human; details: treatment for 30 min
Outline: as §1

[4] = target: T1, DGKα (Rattus norvegicus, UniProt P51556); experiment: Kinase assay with purified DGKα and PC:DAG:PS liposomes; assay type: biochemical; details: for Vmax (ATP): ATP-dependent activity, 5 mol% DAG; for Vmax (DAG): DAG-dependent activity, 1 mM ATP; for Decrease of Vmax of purified DGKα: 0.5 mol% drug
T1 sequence (P51556 whole entry): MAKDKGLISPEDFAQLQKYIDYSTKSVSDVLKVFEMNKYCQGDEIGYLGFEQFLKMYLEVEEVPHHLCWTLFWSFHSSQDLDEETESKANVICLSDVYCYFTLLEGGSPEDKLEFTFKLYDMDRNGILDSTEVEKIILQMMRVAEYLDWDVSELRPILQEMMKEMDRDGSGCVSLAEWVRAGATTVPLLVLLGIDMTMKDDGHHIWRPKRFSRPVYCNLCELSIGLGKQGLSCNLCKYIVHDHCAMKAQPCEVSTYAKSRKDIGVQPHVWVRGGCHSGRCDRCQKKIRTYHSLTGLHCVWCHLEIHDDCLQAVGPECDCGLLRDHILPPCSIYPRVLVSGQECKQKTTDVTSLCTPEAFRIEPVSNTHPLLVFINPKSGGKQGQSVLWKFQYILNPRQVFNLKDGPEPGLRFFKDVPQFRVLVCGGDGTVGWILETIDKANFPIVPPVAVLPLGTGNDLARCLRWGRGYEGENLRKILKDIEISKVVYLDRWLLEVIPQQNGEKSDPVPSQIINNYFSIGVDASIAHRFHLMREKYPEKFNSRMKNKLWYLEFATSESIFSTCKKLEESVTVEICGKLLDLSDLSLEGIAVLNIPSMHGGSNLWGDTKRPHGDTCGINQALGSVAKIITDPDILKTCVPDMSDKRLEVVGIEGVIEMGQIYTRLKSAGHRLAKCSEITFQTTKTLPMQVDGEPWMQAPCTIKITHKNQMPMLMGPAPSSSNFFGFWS
Outline: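 Rat FLAG-DGKα was expressed in HeLa cells by adenovirus (72 h) and purified on FLAG M2 beads. Reactions contained buffer B (MOPS pH 7.5), 1 mM CaCl2, 1 mM DTT and 4.75 mM PC:PS:DAG liposomes (5 mol% DAG), with test compound built into the liposomes at 0.5 or 2.0 mol% or added from DMSO. Reactions with [γ32P]-ATP ran 15 min at 25°C. Km and Vmax came from Michaelis-Menten non-linear regression.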

[5] = target: T2, 5-HT2B (Homo sapiens, UniProt P41595); experiment: Radioligand competition binding assay
T2 sequence (P41595 whole entry, species assumed): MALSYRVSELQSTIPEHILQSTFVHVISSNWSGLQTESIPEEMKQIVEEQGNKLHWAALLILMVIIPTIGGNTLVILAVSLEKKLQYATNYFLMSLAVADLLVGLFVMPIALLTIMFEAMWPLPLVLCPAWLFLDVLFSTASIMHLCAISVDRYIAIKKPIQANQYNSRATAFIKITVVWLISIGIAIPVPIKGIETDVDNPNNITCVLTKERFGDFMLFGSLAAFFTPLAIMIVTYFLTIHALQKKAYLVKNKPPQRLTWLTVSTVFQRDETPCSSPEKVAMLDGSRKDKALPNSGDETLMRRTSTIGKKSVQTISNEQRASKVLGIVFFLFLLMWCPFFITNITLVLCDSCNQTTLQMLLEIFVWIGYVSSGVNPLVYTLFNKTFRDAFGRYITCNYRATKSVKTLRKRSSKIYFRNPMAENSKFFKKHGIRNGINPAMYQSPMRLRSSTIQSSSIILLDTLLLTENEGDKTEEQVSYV

[6] = target: 5-HT6 (Homo sapiens, UniProt P50406); experiment: Radioligand competition binding assay
Sequence of 5-HT6 (P50406 whole entry, species assumed): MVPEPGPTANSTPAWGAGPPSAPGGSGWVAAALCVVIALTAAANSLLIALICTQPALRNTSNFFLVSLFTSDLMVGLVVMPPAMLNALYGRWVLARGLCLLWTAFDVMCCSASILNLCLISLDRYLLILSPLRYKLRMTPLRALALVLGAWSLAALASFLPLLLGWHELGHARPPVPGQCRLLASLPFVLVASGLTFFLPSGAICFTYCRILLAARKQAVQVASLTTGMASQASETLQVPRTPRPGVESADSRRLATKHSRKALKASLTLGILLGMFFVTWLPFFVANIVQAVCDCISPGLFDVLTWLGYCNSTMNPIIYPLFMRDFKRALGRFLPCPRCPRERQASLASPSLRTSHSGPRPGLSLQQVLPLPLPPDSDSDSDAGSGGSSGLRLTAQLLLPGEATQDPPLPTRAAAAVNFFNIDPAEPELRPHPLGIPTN
Outline: (§2)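 Run by the NIMH PDSP as radioligand competition binding assays. The primary screen used 10 μM test compound and reported mean percent inhibition of radioligand binding (n=4); above 50% counted as significant. At those receptors, IC50 values came from non-linear regression of competition binding isotherms and were converted to Ki with the Cheng-Prusoff equation.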

[7] = target: T3, 5-HT2C (Homo sapiens, UniProt P28335); experiment: Radioligand competition binding assay
T3 sequence (P28335 33-458): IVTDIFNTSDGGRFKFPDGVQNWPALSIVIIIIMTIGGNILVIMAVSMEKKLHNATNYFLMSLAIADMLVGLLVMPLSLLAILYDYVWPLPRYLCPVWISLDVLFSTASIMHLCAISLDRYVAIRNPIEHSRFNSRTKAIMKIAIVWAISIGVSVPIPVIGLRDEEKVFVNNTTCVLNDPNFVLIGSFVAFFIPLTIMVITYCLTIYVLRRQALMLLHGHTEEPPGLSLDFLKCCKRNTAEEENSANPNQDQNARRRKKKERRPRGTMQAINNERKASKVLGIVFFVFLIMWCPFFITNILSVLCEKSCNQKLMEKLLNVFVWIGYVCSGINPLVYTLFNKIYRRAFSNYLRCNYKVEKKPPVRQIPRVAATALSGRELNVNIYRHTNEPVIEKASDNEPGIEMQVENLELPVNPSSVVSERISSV

[8] = target: 5-HT3 (Homo sapiens, UniProt P46098); experiment: Radioligand competition binding assay; details: read-out: Percent Inhibition of Binding 5-HT3
Outline: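 Run by the NIMH PDSP as a radioligand competition binding primary screen. Test compounds were applied at 10 μM, and the read-out was mean percent inhibition of radioligand binding (n=4).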

[9] = target: T3, 5-HT2C; experiment: Antagonist functional assay; assay type: cell-based; details: read-out: Percent Inhibition of Agonist Response 5-HT2C
Outline: (§3)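 Run by the NIMH PDSP as cell-based antagonist-mode functional assays. Test compounds were applied at 10 μM. The read-out was percent inhibition of the response to an EC90 concentration of a reference agonist; that concentration was determined empirically for each receptor.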

[10] = target: T4, 5-HT1D (Homo sapiens, UniProt P28221); experiment: Radioligand competition binding assay
T4 sequence (P28221 whole entry, species assumed): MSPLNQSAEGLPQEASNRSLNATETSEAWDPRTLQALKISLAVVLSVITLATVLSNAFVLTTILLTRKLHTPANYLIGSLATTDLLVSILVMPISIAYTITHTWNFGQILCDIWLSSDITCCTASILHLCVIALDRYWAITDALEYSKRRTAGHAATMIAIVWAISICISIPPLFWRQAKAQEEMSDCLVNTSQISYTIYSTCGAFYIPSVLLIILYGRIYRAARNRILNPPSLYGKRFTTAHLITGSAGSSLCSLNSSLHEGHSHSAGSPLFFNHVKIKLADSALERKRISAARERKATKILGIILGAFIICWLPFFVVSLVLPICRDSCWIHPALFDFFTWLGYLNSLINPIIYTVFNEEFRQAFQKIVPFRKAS
Outline: as §2

[11] = target: T2, 5-HT2B; experiment: Antagonist functional assay; assay type: cell-based; details: read-out: Percent Inhibition of Agonist Response 5-HT2B
Outline: as §3

[12] = target: T5, 5-HT1A (Homo sapiens, UniProt P08908); experiment: Radioligand competition binding assay
T5 sequence (P08908 1-422): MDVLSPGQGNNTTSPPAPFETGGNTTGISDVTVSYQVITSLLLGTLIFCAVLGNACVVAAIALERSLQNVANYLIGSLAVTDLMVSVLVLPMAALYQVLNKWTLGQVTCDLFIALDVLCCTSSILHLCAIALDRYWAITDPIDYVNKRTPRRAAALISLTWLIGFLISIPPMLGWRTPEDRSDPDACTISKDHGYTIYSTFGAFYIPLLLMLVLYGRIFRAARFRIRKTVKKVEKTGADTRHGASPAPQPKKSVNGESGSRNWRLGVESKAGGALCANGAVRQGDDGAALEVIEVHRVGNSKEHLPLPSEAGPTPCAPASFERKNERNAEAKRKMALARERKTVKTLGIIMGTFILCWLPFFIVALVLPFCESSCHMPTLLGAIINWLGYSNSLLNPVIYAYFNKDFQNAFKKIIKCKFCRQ

[13] = target: T4, 5-HT1D; experiment: Antagonist functional assay; assay type: cell-based; details: read-out: Percent Inhibition of Agonist Response 5-HT1D
Outline: as §3

[14] = target: T6, 5-HT2A (Homo sapiens, UniProt P28223); experiment: Antagonist functional assay; assay type: cell-based; details: read-out: Percent Inhibition of Agonist Response 5-HT2A
T6 sequence (P28223 whole entry, species assumed): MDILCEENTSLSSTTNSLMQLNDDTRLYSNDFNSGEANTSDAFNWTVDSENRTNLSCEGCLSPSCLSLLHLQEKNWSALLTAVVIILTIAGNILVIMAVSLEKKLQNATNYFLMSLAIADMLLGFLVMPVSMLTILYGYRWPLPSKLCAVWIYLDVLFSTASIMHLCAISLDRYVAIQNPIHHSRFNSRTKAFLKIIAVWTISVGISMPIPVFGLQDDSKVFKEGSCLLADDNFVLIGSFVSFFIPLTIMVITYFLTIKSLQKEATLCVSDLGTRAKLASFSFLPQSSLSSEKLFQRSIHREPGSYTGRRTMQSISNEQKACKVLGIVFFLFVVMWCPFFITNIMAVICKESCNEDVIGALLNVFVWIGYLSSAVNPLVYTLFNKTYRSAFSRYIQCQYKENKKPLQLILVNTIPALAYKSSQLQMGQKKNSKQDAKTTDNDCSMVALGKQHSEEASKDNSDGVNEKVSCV
Outline: as §3

[15] = target: 5-HT1B (Homo sapiens, UniProt P28222); experiment: Radioligand competition binding assay; details: read-out: Percent Inhibition of Binding 5-HT1B
Sequence of 5-HT1B (P28222 whole entry, species assumed): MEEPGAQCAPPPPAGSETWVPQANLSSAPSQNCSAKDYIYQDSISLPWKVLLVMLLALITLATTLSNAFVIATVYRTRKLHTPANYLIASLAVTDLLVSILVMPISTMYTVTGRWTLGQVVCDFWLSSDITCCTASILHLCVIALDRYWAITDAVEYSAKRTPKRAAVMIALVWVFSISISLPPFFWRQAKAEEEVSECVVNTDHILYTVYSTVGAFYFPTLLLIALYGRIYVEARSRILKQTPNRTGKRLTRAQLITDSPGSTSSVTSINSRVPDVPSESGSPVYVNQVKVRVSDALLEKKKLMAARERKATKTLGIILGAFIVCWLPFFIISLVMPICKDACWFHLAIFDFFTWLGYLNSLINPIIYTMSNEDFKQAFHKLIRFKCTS
Outline: as §2

[16] = target: 5-HT5A (Homo sapiens, UniProt P47898); experiment: Radioligand competition binding assay
Sequence of 5-HT5A (P47898 whole entry, species assumed): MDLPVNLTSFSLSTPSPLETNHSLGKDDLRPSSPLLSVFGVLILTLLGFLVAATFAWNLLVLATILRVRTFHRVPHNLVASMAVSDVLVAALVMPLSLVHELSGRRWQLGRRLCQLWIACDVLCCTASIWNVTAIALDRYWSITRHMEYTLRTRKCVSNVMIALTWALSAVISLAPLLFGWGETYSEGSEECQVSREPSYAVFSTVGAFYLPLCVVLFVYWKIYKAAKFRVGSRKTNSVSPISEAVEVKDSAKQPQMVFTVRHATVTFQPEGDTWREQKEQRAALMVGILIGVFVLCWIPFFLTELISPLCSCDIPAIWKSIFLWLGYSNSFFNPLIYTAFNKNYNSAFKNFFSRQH
Outline: as §2

[17] = target: T7, 5-HT7 (Homo sapiens, UniProt P34969); experiment: Antagonist functional assay; assay type: cell-based; details: read-out: Percent Inhibition of Agonist Response 5-HT7
T7 sequence (P34969 whole entry, species assumed): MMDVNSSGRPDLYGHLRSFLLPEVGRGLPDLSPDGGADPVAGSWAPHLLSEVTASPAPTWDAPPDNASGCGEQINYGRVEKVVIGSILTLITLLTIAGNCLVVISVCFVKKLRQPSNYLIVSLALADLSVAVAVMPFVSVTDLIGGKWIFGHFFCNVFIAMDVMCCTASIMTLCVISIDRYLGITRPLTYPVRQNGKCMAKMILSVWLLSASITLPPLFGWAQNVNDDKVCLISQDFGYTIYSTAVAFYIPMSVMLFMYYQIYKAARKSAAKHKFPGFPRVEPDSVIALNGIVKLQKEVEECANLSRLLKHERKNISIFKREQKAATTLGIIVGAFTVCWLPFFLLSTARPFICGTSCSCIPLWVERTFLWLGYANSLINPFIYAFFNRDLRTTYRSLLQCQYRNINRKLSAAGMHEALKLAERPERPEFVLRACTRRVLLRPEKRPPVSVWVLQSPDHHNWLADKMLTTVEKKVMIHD
Outline: as §3

[18] = target: T7, 5-HT7; experiment: Radioligand competition binding assay
Outline: as §2

[19] = target: T6, 5-HT2A; experiment: Radioligand competition binding assay
[20] = tested on: 5-HTRs; experiment: Agonist functional assays at 5 serotonin receptors; assay type: cell-based; details: 5 receptors where low Ki values were observed; data not shown
[21] = target: T1, DGKα; experiment: Kinase assay with HEK 293T cell homogenate over-expressing DGKα; assay type: biochemical
Outline: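 Each reaction held 5 μg homogenate protein, 2 mM extruded PC:PS:DAG liposomes (10 mol% dioleoyl, dioctanoyl or stearoyl-arachidonoyl DAG), buffer B, 1 mM DTT, 1 mM CaCl2 and 1 mM [γ32P]-ATP, run 20 min at 30°C. Test compounds came from DMSO stocks. 32P-PA was counted, normalized to GFP lysate and to DMSO control; IC50 from log[inhibitor] versus normalized response.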

[22] = target: DGKι (Homo sapiens, UniProt O75912); experiment: Kinase assay with HEK 293T cell homogenate over-expressing DGKι; assay type: biochemical
Sequence of DGKι (O75912 1-1065 isoform O75912-1): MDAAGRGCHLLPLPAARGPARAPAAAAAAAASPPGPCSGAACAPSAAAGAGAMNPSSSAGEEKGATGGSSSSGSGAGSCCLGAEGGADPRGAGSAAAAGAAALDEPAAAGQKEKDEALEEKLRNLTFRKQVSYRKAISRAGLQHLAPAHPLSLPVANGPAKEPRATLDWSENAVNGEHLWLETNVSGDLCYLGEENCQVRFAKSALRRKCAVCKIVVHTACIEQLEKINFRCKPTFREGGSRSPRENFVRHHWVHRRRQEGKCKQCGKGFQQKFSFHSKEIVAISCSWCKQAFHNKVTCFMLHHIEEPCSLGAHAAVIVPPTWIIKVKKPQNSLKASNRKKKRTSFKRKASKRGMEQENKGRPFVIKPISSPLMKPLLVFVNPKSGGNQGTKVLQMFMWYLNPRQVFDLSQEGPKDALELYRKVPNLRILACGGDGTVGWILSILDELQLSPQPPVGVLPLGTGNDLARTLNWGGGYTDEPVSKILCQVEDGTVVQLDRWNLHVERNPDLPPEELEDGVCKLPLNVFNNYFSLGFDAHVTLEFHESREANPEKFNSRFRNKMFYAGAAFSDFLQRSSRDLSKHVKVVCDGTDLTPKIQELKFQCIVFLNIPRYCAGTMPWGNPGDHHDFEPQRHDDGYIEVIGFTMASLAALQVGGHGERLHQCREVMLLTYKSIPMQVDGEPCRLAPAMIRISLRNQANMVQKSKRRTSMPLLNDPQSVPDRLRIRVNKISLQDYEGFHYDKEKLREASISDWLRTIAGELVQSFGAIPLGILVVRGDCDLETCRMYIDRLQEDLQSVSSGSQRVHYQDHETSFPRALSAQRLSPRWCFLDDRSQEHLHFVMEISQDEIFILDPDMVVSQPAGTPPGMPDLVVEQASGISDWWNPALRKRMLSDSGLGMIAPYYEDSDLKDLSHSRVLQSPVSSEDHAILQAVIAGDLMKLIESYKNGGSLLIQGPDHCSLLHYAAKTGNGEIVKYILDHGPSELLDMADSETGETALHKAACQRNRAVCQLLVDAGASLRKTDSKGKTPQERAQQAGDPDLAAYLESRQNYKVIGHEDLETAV

[23] = cited from earlier work
[24] = target: DGKβ (Rattus norvegicus, UniProt P49621); experiment: Kinase assay with HEK 293T cell homogenate over-expressing DGKβ; assay type: biochemical; details: 20 μM inhibitor, dioleoyl DAG liposomes
Outline: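 Reactions contained 5 μg homogenate, 2 mM liposomes (10 mol% dioleoyl DAG, 40 mol% PS, 50 mol% PC), buffer B, 1 mM DTT, 1 mM CaCl2 and [γ32P]-ATP, 20 min at 30°C. Test compound was added from DMSO. Organic-phase 32P was counted and expressed as percent of DMSO control after subtracting the GFP-lysate background.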

[25] = target: DGKδ (Homo sapiens, UniProt Q16760); experiment: Kinase assay with HEK 293T cell homogenate over-expressing DGKδ; assay type: biochemical; details: 20 μM inhibitor, dioleoyl DAG liposomes
Outline: (§4)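 Reactions without CaCl2 contained 5 μg homogenate, 2 mM liposomes (10 mol% dioleoyl DAG, 40 mol% PS, 50 mol% PC), buffer B, 1 mM DTT and [γ32P]-ATP, 20 min at 30°C. Test compound was added from DMSO. Extracted 32P-lipid was counted, GFP-lysate normalized, and expressed as percent of DMSO control.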

[26] = target: DGKθ (Homo sapiens, UniProt P52824); experiment: Kinase assay with HEK 293T cell homogenate over-expressing DGKθ; assay type: biochemical; details: 20 μM inhibitor, dioleoyl DAG liposomes
Outline: as §4

For `CCCCCCCCCCCCCC(=O)O[C@@H]1[C@@H](C)[C@@]2(O)[C@@H](C=C(CO)C[C@]3(O)C(=O)C(C)=C[C@@H]23)[C@@H]2C(C)(C)[C@]12OC(C)=O` [PMA, Phorbol 12-myristate 13-acetate], the “Increase in phosphorylation of PKC downstream targets” value ([1]; 100 nM PMA, 30 min) was “greater than 3 fold”.

For `CN1CCCC1CCn1cc(C2=C(c3c[nH]c4ccccc34)C(=O)NC2=O)c2ccccc21` (centres unmarked) [bis, bisindolylmaleimide II], the “Change in basal PKC activity” value ([1]; 500 nM bis alone for 1 h) was “did not see any changes in basal PKC activity”.

With `COc1cc(Br)c(OC)c2c1[C@H](CN)C2` [TCB-2] the PKC activity ([1]; 10 μM TCB-2 for 6 h) was “significant elevation of PKC activity”.

For `O=C(c1ccc(F)cc1)C1CCN(CCn2c(=O)[nH]c3ccccc3c2=O)CC1` [ketanserin], the “Activation of PKC” value [2] was “does not activate PKC”, the “Effect on TCB-2-induced PKC activation” value ([1]; 40 μM ketanserin co-treatment with 10 μM TCB-2 for 6 h) was “inhibited the ability of TCB-2 to activate PKC” and the “Activation of PKC” value ([1]; 40 μM ketanserin, 30 min) was “no activation of PKC was observed”. The “Activation of PKC” value [3] was “does not activate PKC” and the IC50 [4] was 264000 nM.

In the case of `O=c1c2ccccc2[nH]c(=S)n1CCN1CCC(=C(c2ccc(F)cc2)c2ccc(F)cc2)CC1` [R59949, 3-[2-(4-[bis-(4-fluorophenyl)methylene]-1-piperidinyl)ethyl]-2,3-dihydro-2-thioxo-4(1H)quinazolinone], the Ki [5] is reported as 80 nM, the inhibition at 10 µM ([5]; read-out: Percent Inhibition of Binding 5-HT2B) is reported as 96.9% and the Ki [6] is reported as 3070 nM. For the same molecule, the inhibition at 10 µM ([6]; read-out: Percent Inhibition of Binding 5-HT6) was 71.8%, the Ki [7] was 46 nM and the inhibition at 10 µM ([7]; read-out: Percent Inhibition of Binding 5-HT2C) was 72.2%. For the same molecule, the inhibition at 10 µM [8] was 0.7%, the inhibition at 10 µM [9] was 28.1% and the Ki [10] was 64.5 nM. It also gave an inhibition at 10 µM ([10]; read-out: Percent Inhibition of Binding 5-HT1D) of 76.7%, an inhibition at 10 µM [11] of 99.4% and a Ki [12] of 2000 nM. For the same molecule, the inhibition at 10 µM ([12]; read-out: Percent Inhibition of Binding 5-HT1A) was 61.1%, the inhibition at 10 µM [13] was 136% and the inhibition at 10 µM [14] was 101%. It also gave an inhibition at 10 µM [15] of 20.3%, a Ki [16] of 3250 nM and an inhibition at 10 µM ([16]; read-out: Percent Inhibition of Binding 5-HT5A) of 71.6%. The inhibition at 10 µM [17] was 32.9%, the Ki [18] was 681 nM and the inhibition at 10 µM ([18]; read-out: Percent Inhibition of Binding 5-HT7) was 82.8%. The Ki [19] was 9.2 nM, the inhibition at 10 µM ([19]; read-out: Percent Inhibition of Binding 5-HT2A) was 94.2% and the “Agonist activity at 5-HTRs” value [20] was “very low to no activity”.

For `Cc1nc2sccn2c(=O)c1CCN1CCC(=C(c2ccc(F)cc2)c2ccc(F)cc2)CC1` [ritanserin], the IC50 [21] was ~15000 nM, the “Activity of DGKα, percent of control” value ([21]; 20 μM inhibitor, liposomes with dioleoyl DAG, cell homogenate) was “decreased by about half” and the “Potency against DGKα with other DAG species” value ([21]; 20 μM, liposomes containing dioctanoyl or stearoyl arachidonoyl DAG) was “similarly potent”. For the same molecule, the “Activation of PKC” value [2] was “activate PKC”, the “Activity of DGKι, percent of control” value ([22]; 20 μM inhibitor, dioleoyl DAG liposomes, cell homogenate) was “not detectably inhibited” and the IC50 ([22]; IC50 for DGKι, cell homogenate, 1 mM ATP, 10 mol% DAG) was 55000 to 65000 nM and ~60000 nM. For the same molecule, the “IC50 for DGKι relative to IC50 for DGKα” value ([22]; fold higher than IC50 for DGKα) was 2–3 fold, the Adverse side effects [23] was “few adverse side effects” and the Oral bioavailability [23] was “orally bioavailable”. The half-life ([23]; in humans) was “approximately 40 hours”, the “Activity of DGKβ, percent of control” value [24] was “not detectably inhibited” and the “Increase in phosphorylation of PKC downstream targets” value ([1]; 40 μM, 30 min) was “about 2.5 fold”. The “Activation of PKC” value [3] was “not in U251 cells”, the “Vmax (ATP)” value ([4]; 0.5 mol% drug in liposomes) was 20 ± 1 nmol/min/mg and the “Vmax (DAG)” value ([4]; 0.5 mol% drug in liposomes) was 17 ± 2 nmol/min/mg. For the same molecule, the “Decrease of Vmax of purified DGKα” value ([4]; in the context of ATP) was “greater than 50%”, the “Decrease of Vmax of purified DGKα” value ([4]; in the context of DAG) was “greater than 50%” and the “Vmax (ATP)” value ([4]; 2.0 mol% drug in liposomes) was 12 ± 0.01 ^† nmol/min/mg. The “Vmax (DAG)” value ([4]; 2.0 mol% drug in liposomes) was 11 ± 2 nmol/min/mg, the “Activity of DGKδ, percent of control” value [25] was “not detectably inhibited” and the “Activity of DGKθ, percent of control” value [26] was “not detectably inhibited”.
